Results: article PMC3625964 (Journal of medicinal chemistry, 2013)
Marks after values point to notes of the source that are not given here.

What was measured:
human factor XIa [1] = biological target: T1, human factor XIa (Homo sapiens, UniProt P03951); experiment: Direct inhibition of FXIa, chromogenic substrate; format: biochemical
FXIa-DEGR = FXIa-DEGR (Homo sapiens, UniProt P03951); experiment: Fluorescence titration of active site labeled FXIa; format: binding; conditions: 250 nM FXIa-DEGR, pH 7.4, 37 °C; for ΔFMAX: 547 nm
Chain of FXIa-DEGR (P03951 388-625 limits assumed): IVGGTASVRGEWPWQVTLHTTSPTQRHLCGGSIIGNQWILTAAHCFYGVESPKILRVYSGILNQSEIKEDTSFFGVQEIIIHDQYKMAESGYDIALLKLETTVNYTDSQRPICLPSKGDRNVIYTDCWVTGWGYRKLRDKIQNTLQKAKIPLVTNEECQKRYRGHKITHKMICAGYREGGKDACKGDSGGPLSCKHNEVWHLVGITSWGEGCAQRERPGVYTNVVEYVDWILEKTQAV
Chain of FXIa-DEGR (P03951 19-387 partner limits assumed): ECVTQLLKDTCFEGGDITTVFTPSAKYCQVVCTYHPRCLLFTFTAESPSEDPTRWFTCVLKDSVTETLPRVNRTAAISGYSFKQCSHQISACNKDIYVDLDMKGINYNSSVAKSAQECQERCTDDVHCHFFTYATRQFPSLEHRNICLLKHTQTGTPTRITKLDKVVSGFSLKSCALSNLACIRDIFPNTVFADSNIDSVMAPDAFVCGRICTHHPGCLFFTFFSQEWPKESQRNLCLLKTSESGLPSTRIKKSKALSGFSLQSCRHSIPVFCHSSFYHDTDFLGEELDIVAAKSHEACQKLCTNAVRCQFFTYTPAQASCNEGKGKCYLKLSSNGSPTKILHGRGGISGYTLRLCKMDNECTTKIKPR
In short: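 Plasma-derived human FXIa with a dansyl active-site label (FXIa-DEGR, 250 nM) in 50 mM Tris-HCl pH 7.4, 150 mM NaCl, 0.1% PEG8000 at 37 °C was titrated with aliquots of test compound in the same buffer. Emission at 547 nm (excitation 345 nm) was tracked. Hill-equation fits gave KD,app, n and ΔFMAX. At least two runs were done.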

human plasma [2] = experiment: Activated partial thromboplastin time; format: biochemical
In short: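 Citrated pooled normal human plasma was mixed with test compound and prewarmed APTT reagent (0.2% ellagic acid) and incubated 4 min at 37 °C. Clotting was started with prewarmed 25 mM CaCl2, and clot time was read on a fibrometer. Runs were in duplicate. A quadratic trend line of clot time versus concentration gave the concentration doubling clotting time.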

human plasma [3] = experiment: Prothrombin time; format: biochemical
In short: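 One-stage recalcification assay. Test compound was brought up in citrated pooled normal human plasma and held 30 s at 37 °C. Prewarmed reconstituted thromboplastin-D was added, and clot time was read on a fibrometer. Runs were in duplicate and the mean of two is reported. A quadratic trend line gave the concentration needed to double clotting time.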

human factor XIa [4] = biological target: T1, human factor XIa; experiment: Michaelis-Menten kinetics of S2366 hydrolysis by FXIa in presence of 14S; format: biochemical
FXIa-CD = FXIa-CD (Homo sapiens, UniProt P03951, C500S); experiment: Inhibition of recombinant wild type FXIa catalytic domain; format: biochemical; conditions: catalytic domain alone
Chain of FXIa-CD (P03951 388-625 C500S): as the sequence (P03951 388-625 limits assumed) above, with C113S counted along it
In short: (§1)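 Human FXI cDNA with Cys362Ser/Cys482Ser, so the catalytic domain separates from the heavy chain, carried alanine substitutions at 170-helix residues (single or combined). It was stably expressed in HEK-293 with serum-free medium and purified on anti-FXI 1G5.12 affinity. It was activated with 5 μg/ml FXIIa at 37 °C, and the catalytic domain was isolated on 1G5.12. Dose-response used S2366 hydrolysis in 50 mM Tris-HCl pH 7.4, 150 mM NaCl, 0.1% PEG8000, 0.02% Tween80 at 37 °C, with logistic fits.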

[5] = tested on: Lys529Ala,Arg530Ala,Arg532Ala FXIa-CD; experiment: Inhibition of FXIa-CD triple mutant; format: biochemical, human; conditions: Arg532Ala vs FXIa-CD
In short: as §1

Lys535Ala FXIa-CD = Lys535Ala FXIa-CD (Homo sapiens, UniProt P03951, C500S/K553A); experiment: Inhibition of Lys535Ala FXIa-CD mutant; format: biochemical
Chain of Lys535Ala FXIa-CD (P03951 388-625 C500S/K553A): as the sequence (P03951 388-625 limits assumed) above, with C113S, K166A counted along it
In short: as §1

Lys539Ala FXIa-CD = Lys539Ala FXIa-CD (Homo sapiens, UniProt P03951, C500S/K557A); experiment: Inhibition of Lys539Ala FXIa-CD mutant; format: biochemical
Chain of Lys539Ala FXIa-CD (P03951 388-625 C500S/K557A): as the sequence (P03951 388-625 limits assumed) above, with C113S, K170A counted along it
In short: as §1

[6] = biological target: FXIa–CD containing Lys529Ala,Arg530Ala,Arg532Ala triple mutations (Homo sapiens, UniProt P03951, C500S/K547A/R548A/R550A); experiment: Polybrene competition, S2366 hydrolysis, FXIa-CD triple mutant; format: biochemical; conditions: 30 μM polybrene
Chain of FXIa–CD containing Lys529Ala,Arg530Ala,Arg532Ala triple mutations (P03951 388-625 C500S/K547A/R548A/R550A): as the sequence (P03951 388-625 limits assumed) above, with C113S, K160A, R161A, R163A counted along it
In short: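 Recombinant FXIa catalytic domain bearing Lys529Ala/Arg530Ala/Arg532Ala (HEK-293 expressed, affinity purified, FXIIa-activated) was tested alongside full-length FXIa and wild-type catalytic domain. Proteolytic activity was measured by S2366 hydrolysis in the presence of 30 μM polybrene and 3 μM test compound.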

T1 sequence (P03951 388-625 limits assumed): as the sequence (P03951 388-625 limits assumed) above
T1 sequence (P03951 19-387 partner limits assumed): as the sequence (P03951 19-387 partner limits assumed) above

CC(=O)Oc1cccc(-c2nc3ccccc3c(=O)n2Cc2cn(CCCCn3c(-c4cccc(OS(=O)(=O)O)c4)nc4ccccc4c3=O)nn2)c1 [Inhibitor 7S]
inhibition of factor XIa (in words) (human factor XIa [1]; pH 7.4, 37 °C): inactive

O=c1c2ccccc2nc(-c2ccc(OS(=O)(=O)O)cc2)n1CCCCn1cc(Cn2c(-c3ccc(OS(=O)(=O)O)cc3)nc3ccccc3c2=O)nn1 [Inhibitor 13S]
Hill coefficient n (FXIa-DEGR): 7.9 ± 1.9 | ΔFMAX (FXIa-DEGR): 66 ± 2 ^b % | prolongation of APTT (human plasma [2]): dose-dependent prolongation | activity in the PT assay (human plasma [3]; human plasma): reasonable dose-dependent prolongation of clotting time | 2-fold increase in PT (concentration) (human plasma [3]; human plasma, calculated from trend line): about 1.12 mM

O=c1c2ccccc2nc(-c2cccc(OS(=O)(=O)O)c2)n1CCCCn1cc(Cn2c(-c3ccc(OS(=O)(=O)O)cc3)nc3ccccc3c2=O)nn1 [Inhibitor 14S]
mechanism of factor XIa inhibition (human factor XIa [4]): non-competitive | VMAX of substrate hydrolysis (human factor XIa [4]; 135 μM 14S, pH 7.4, 37 °C): 5.1±0.5 mAU/min | Hill coefficient n (FXIa-DEGR): 9.0 ± 1.1 | ΔFMAX (FXIa-DEGR): 57 ± 2%

O=c1c2ccccc2nc(-c2ccc(OS(=O)(=O)O)cc2)n1CCCCCn1cc(Cn2c(-c3ccc(OS(=O)(=O)O)cc3)nc3ccccc3c2=O)nn1 [Inhibitor 15S]
Hill coefficient n (FXIa-DEGR): 6.8 ± 2.7 | ΔFMAX (FXIa-DEGR): 72 ± 2% | prolongation of APTT (human plasma [2]): dose-dependent prolongation | activity in the PT assay (human plasma [3]; human plasma): much less active

O=c1c2ccccc2nc(-c2ccc(OS(=O)(=O)O)cc2)n1CCCCCCn1cc(Cn2c(-c3ccc(OS(=O)(=O)O)cc3)nc3ccccc3c2=O)nn1 [Inhibitor 16S]
Hill coefficient n (FXIa-DEGR): 6.4 ± 2.0 | ΔFMAX (FXIa-DEGR): 90 ± 3% | prolongation of APTT (human plasma [2]): dose-dependent prolongation | 2 × PT (concentration to double clotting time) (human plasma [3]; citrated human plasma): >2000 µM | activity in the PT assay (human plasma [3]; human plasma): much less active | inhibition of FXIa-CD compared with wild-type enzyme (FXIa-CD): as potently as the wild-type enzyme | reduction in potency [5]: approximately 5 fold | change in IC50 from wild-type FXIa-CD (Lys535Ala FXIa-CD): no change in IC50 | change in IC50 from wild-type FXIa-CD (Lys539Ala FXIa-CD): no change in IC50 | loss in inhibition by addition of polybrene [6]: 1.45 fold

O=c1c2ccccc2nc(-c2ccc(OS(=O)(=O)O)cc2)n1Cc1cn(CCn2cc(Cn3c(-c4ccc(OS(=O)(=O)O)cc4)nc4ccccc4c3=O)nn2)nn1 [Inhibitor 28S]
IC50 (human factor XIa [1]): < 100 µM | fold less potent than 15S (human factor XIa [1]; versus 15S): approximately 6 fold
